Values after ≈ are worked out from the molar mass of the structure shown.
How the values were obtained:
Type in all cases: functional
[1] = test system: Klebsiella pneumoniae; assay: Antibacterial activity against Klebsiella pneumoniae 14-4 after 18 to 24 hrs by two-fold serial dilution method
Method in brief: (§1)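 Twofold serial dilution in agar media against Gram-positive and Gram-negative strains. Plates incubated at 35 °C for 18–24 h. MIC read as the lowest compound concentration giving complete inhibition of bacterial growth.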

[2] = test system: Staphylococcus epidermidis; assay: Antibacterial activity against methicillin-sensitive Staphylococcus epidermidis 14-2 after 18 to 24 hrs by two-fold serial dilution method; method in brief: as §1
[3] = test system: Enterococcus faecalis; assay: Antibacterial activity against Enterococcus faecalis 14-1 after 18 to 24 hrs by two-fold serial dilution method; method in brief: as §1
[4] = test system: Staphylococcus aureus; assay: Antibacterial activity against methicillin-resistant Staphylococcus aureus 14-5 after 18 to 24 hrs by two-fold serial dilution method
Method in brief: (§2)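 Agar media, standard twofold serial dilution. MIC is the lowest concentration giving complete inhibition of bacterial growth after incubation at 35 °C for 18–24 h. Ciprofloxacin and levofloxacin were run as comparators.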

[5] = test system: Escherichia coli; assay: Antibacterial activity against Escherichia coli 14-2 after 18 to 24 hrs by two-fold serial dilution method; method in brief: as §1
[6] = test system: Pseudomonas aeruginosa; assay: Antibacterial activity against Pseudomonas aeruginosa 14-16 after 18 to 24 hrs by two-fold serial dilution method; method in brief: as §1
[7] = test system: Klebsiella pneumoniae; assay: Antibacterial activity against extended-spectrum beta-lactamase producing Klebsiella pneumoniae 14-19 after 18 to 24 hrs by two-fold serial dilution method; method in brief: as §1
[8] = test system: Staphylococcus aureus; assay: Antibacterial activity against methicillin-sensitive Staphylococcus aureus 14-4 after 18 to 24 hrs by two-fold serial dilution method; method in brief: as §1
[9] = test system: Klebsiella pneumoniae; assay: Antibacterial activity against Klebsiella pneumoniae 14-1 after 18 to 24 hrs by two-fold serial dilution method; method in brief: as §1
[10] = test system: Staphylococcus epidermidis; assay: Antibacterial activity against methicillin-resistant Staphylococcus epidermidis 14-22 after 18 to 24 hrs by two-fold serial dilution method; method in brief: as §2
[11] = test system: Pseudomonas aeruginosa; assay: Antibacterial activity against Pseudomonas aeruginosa ATCC 27853 after 18 to 24 hrs by two-fold serial dilution method; method in brief: as §1
[12] = test system: Staphylococcus epidermidis; assay: Antibacterial activity against methicillin-resistant Staphylococcus epidermidis 14-37 after 18 to 24 hrs by two-fold serial dilution method; method in brief: as §2
[13] = test system: Pseudomonas aeruginosa; assay: Antibacterial activity against Pseudomonas aeruginosa 14-15 after 18 to 24 hrs by two-fold serial dilution method; method in brief: as §1
[14] = test system: Mycobacterium tuberculosis; assay: Antimycobacterial activity against Mycobacterium tuberculosis H37Rv ATCC 27294 incubated for 7 days by microplate Alamar Blue assay; conditions: H37Rv ATCC 27294, 168 h
Method in brief: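 Fluorescence read-out. MIC is the lowest concentration that reduces fluorescence by at least 90% relative to the mean of replicate bacterium-only controls. Isoniazid and rifampicin were included as reference drugs.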

[15] = test system: Staphylococcus aureus; assay: Antibacterial activity against Staphylococcus aureus CMCC 26003 after 18 to 24 hrs by two-fold serial dilution method; method in brief: as §1
[16] = test system: Staphylococcus epidermidis; assay: Antibacterial activity against methicillin-resistant Staphylococcus epidermidis 14-39 after 18 to 24 hrs by two-fold serial dilution method; method in brief: as §2
[17] = test system: Escherichia coli; assay: Antibacterial activity against Escherichia coli 14-1 after 18 to 24 hrs by two-fold serial dilution method; method in brief: as §1
[18] = test system: Escherichia coli; assay: Antibacterial activity against extended-spectrum beta-lactamase producing Escherichia coli 14-2 after 18 to 24 hrs by two-fold serial dilution method; method in brief: as §1
[19] = test system: Klebsiella pneumoniae; assay: Antibacterial activity against extended-spectrum beta-lactamase producing Klebsiella pneumoniae 14-18 after 18 to 24 hrs by two-fold serial dilution method; method in brief: as §1
[20] = test system: Pseudomonas aeruginosa; assay: Antibacterial activity against Pseudomonas aeruginosa 14-9 after 18 to 24 hrs by two-fold serial dilution method; method in brief: as §1
[21] = test system: Escherichia coli; assay: Antibacterial activity against Escherichia coli ATCC 25922 after 18 to 24 hrs by two-fold serial dilution method; method in brief: as §1
[22] = test system: Klebsiella pneumoniae; assay: Antibacterial activity against extended-spectrum beta-lactamase producing Klebsiella pneumoniae 14-17 after 18 to 24 hrs by two-fold serial dilution method; method in brief: as §1
[23] = test system: Enterococcus faecium; assay: Antibacterial activity against Enterococcus faecium 14-2 after 18 to 24 hrs by two-fold serial dilution method; method in brief: as §1
[24] = test system: Enterococcus faecalis; assay: Antibacterial activity against Enterococcus faecalis 14-2 after 18 to 24 hrs by two-fold serial dilution method; method in brief: as §1
[25] = test system: Pseudomonas aeruginosa; assay: Antibacterial activity against Pseudomonas aeruginosa 14-14 after 18 to 24 hrs by two-fold serial dilution method; method in brief: as §1
[26] = test system: Klebsiella pneumoniae; assay: Antibacterial activity against Klebsiella pneumoniae 14-2 after 18 to 24 hrs by two-fold serial dilution method; method in brief: as §1
[27] = test system: Staphylococcus aureus; assay: Antibacterial activity against methicillin-sensitive Staphylococcus aureus 14-1 after 18 to 24 hrs by two-fold serial dilution method; method in brief: as §1
[28] = test system: Escherichia coli; assay: Antibacterial activity against extended-spectrum beta-lactamase producing Escherichia coli 14-1 after 18 to 24 hrs by two-fold serial dilution method; method in brief: as §1
[29] = test system: Staphylococcus epidermidis; assay: Antibacterial activity against methicillin-resistant Staphylococcus epidermidis 14-21 after 18 to 24 hrs by two-fold serial dilution method; method in brief: as §2
[30] = test system: Klebsiella pneumoniae; assay: Antibacterial activity against Klebsiella pneumoniae 14-3 after 18 to 24 hrs by two-fold serial dilution method; method in brief: as §1
[31] = test system: Enterococcus faecium; assay: Antibacterial activity against Enterococcus faecium 14-5 after 18 to 24 hrs by two-fold serial dilution method; method in brief: as §1
[32] = test system: Enterococcus faecium; assay: Antibacterial activity against Enterococcus faecium 14-6 after 18 to 24 hrs by two-fold serial dilution method; method in brief: as §1
[33] = test system: Staphylococcus aureus; assay: Antibacterial activity against methicillin-resistant Staphylococcus aureus 14-4 after 18 to 24 hrs by two-fold serial dilution method; method in brief: as §2
[34] = test system: Staphylococcus aureus; assay: Antibacterial activity against methicillin-sensitive Staphylococcus aureus 14-3 after 18 to 24 hrs by two-fold serial dilution method; method in brief: as §1
[35] = test system: Streptococcus pneumoniae; assay: Antibacterial activity against methicillin-resistant Streptococcus pneumoniae ATCC 19615 after 18 to 24 hrs by two-fold serial dilution method; method in brief: as §2

SMILES	MIC [1]	MIC [2]	MIC [3]	MIC [4]	MIC [5]	MIC [6]	MIC [7]	MIC [8]	MIC [9]	MIC [10]	MIC [11]	MIC [12]	MIC [13]	MIC90 [14]	MIC [15]	MIC [16]	MIC [17]	MIC [18]	MIC [19]	MIC [20]	other results
O=C(O)c1cn([C@@H]2C[C@@H]2F)c2nc(N3C/C(=N/OCc4ccccc4)C(CNC4CC4)C3)c(F)cc2c1=O (some centres undefined)	> 128 µg/mL	32 µg/mL (≈ 61.1 µM)	64 µg/mL (≈ 122 µM)	8 µg/mL (≈ 15.3 µM)	> 128 µg/mL	64 µg/mL (≈ 122 µM)	128 µg/mL (≈ 244 µM)	16 µg/mL (≈ 30.6 µM)	128 µg/mL (≈ 244 µM)	8 µg/mL (≈ 15.3 µM)	32 µg/mL (≈ 61.1 µM)	16 µg/mL (≈ 30.6 µM)	64 µg/mL (≈ 122 µM)	2.1 µg/mL (≈ 4.01 µM)	< 0.008 µg/mL	64 µg/mL (≈ 122 µM)	> 128 µg/mL	> 128 µg/mL	64 µg/mL (≈ 122 µM)	8 µg/mL (≈ 15.3 µM)	MIC [21]: 0.25 µg/mL (≈ 0.478 µM); MIC [22]: 64 µg/mL (≈ 122 µM); MIC [23]: 8 µg/mL (≈ 15.3 µM); MIC [24]: 1 µg/mL (≈ 1.91 µM); MIC [25]: 64 µg/mL (≈ 122 µM); MIC [26]: 64 µg/mL (≈ 122 µM); MIC [27]: 4 µg/mL (≈ 7.64 µM); MIC [28]: 16 µg/mL (≈ 30.6 µM); MIC [29]: 16 µg/mL (≈ 30.6 µM); MIC [30]: 128 µg/mL (≈ 244 µM); MIC [31]: 16 µg/mL (≈ 30.6 µM); MIC [32]: 32 µg/mL (≈ 61.1 µM); MIC [33]: 32 µg/mL (≈ 61.1 µM); MIC [34]: 4 µg/mL (≈ 7.64 µM); MIC [35]: 1 µg/mL (≈ 1.91 µM)
CCO/N=C1/CN(c2nc3c(cc2F)c(=O)c(C(=O)O)cn3[C@@H]2C[C@@H]2F)CC1CNC1CC1 (some centres undefined)	128 µg/mL (≈ 277 µM)	64 µg/mL (≈ 139 µM)	32 µg/mL (≈ 69.3 µM)	8 µg/mL (≈ 17.3 µM)	> 128 µg/mL	32 µg/mL (≈ 69.3 µM)	64 µg/mL (≈ 139 µM)	8 µg/mL (≈ 17.3 µM)	32 µg/mL (≈ 69.3 µM)	8 µg/mL (≈ 17.3 µM)	16 µg/mL (≈ 34.7 µM)	16 µg/mL (≈ 34.7 µM)	32 µg/mL (≈ 69.3 µM)	0.72 µg/mL (≈ 1.56 µM)	< 0.008 µg/mL	32 µg/mL (≈ 69.3 µM)	128 µg/mL (≈ 277 µM)	128 µg/mL (≈ 277 µM)	32 µg/mL (≈ 69.3 µM)	8 µg/mL (≈ 17.3 µM)	MIC [21]: 0.03 µg/mL (≈ 0.065 µM); MIC [22]: 32 µg/mL (≈ 69.3 µM); MIC [23]: 4 µg/mL (≈ 8.67 µM); MIC [24]: 0.125 µg/mL (≈ 0.271 µM); MIC [25]: 32 µg/mL (≈ 69.3 µM); MIC [26]: 32 µg/mL (≈ 69.3 µM); MIC [27]: 4 µg/mL (≈ 8.67 µM); MIC [28]: 16 µg/mL (≈ 34.7 µM); MIC [29]: 16 µg/mL (≈ 34.7 µM); MIC [30]: 128 µg/mL (≈ 277 µM); MIC [31]: 16 µg/mL (≈ 34.7 µM); MIC [32]: 32 µg/mL (≈ 69.3 µM); MIC [33]: 16 µg/mL (≈ 34.7 µM); MIC [34]: 4 µg/mL (≈ 8.67 µM); MIC [35]: 1 µg/mL (≈ 2.17 µM)
CCO/N=C1/CN(c2nc3c(cc2F)c(=O)c(C(=O)O)cn3C2CC2)CC1(C)CNC1CC1 (centres undefined)	> 128 µg/mL	8 µg/mL (≈ 17.5 µM)	16 µg/mL (≈ 35 µM)	4 µg/mL (≈ 8.74 µM)	> 128 µg/mL	32 µg/mL (≈ 69.9 µM)	64 µg/mL (≈ 140 µM)	0.25 µg/mL (≈ 0.546 µM)	64 µg/mL (≈ 140 µM)	4 µg/mL (≈ 8.74 µM)	32 µg/mL (≈ 69.9 µM)	2 µg/mL (≈ 4.37 µM)	64 µg/mL (≈ 140 µM)	< 0.25 µg/mL	< 0.008 µg/mL	4 µg/mL (≈ 8.74 µM)	> 128 µg/mL	> 128 µg/mL	64 µg/mL (≈ 140 µM)	32 µg/mL (≈ 69.9 µM)	MIC [21]: 1 µg/mL (≈ 2.19 µM); MIC [22]: 64 µg/mL (≈ 140 µM); MIC [23]: 4 µg/mL (≈ 8.74 µM); MIC [24]: 0.125 µg/mL (≈ 0.273 µM); MIC [25]: 128 µg/mL (≈ 280 µM); MIC [26]: 64 µg/mL (≈ 140 µM); MIC [27]: 0.25 µg/mL (≈ 0.546 µM); MIC [28]: 32 µg/mL (≈ 69.9 µM); MIC [29]: 4 µg/mL (≈ 8.74 µM); MIC [30]: 128 µg/mL (≈ 280 µM); MIC [31]: 8 µg/mL (≈ 17.5 µM); MIC [32]: 4 µg/mL (≈ 8.74 µM); MIC [33]: 4 µg/mL (≈ 8.74 µM); MIC [34]: 0.5 µg/mL (≈ 1.09 µM); MIC [35]: 0.25 µg/mL (≈ 0.546 µM)
CO/N=C1/CN(c2c(F)cc3c(=O)c(C(=O)O)cn(C4CC4)c3c2OC)CC1CNC1CC1 (centres undefined)	> 128 µg/mL	> 128 µg/mL	> 128 µg/mL	> 128 µg/mL	> 128 µg/mL	128 µg/mL (≈ 279 µM)	> 128 µg/mL	> 128 µg/mL	> 128 µg/mL	> 128 µg/mL	128 µg/mL (≈ 279 µM)	> 128 µg/mL	128 µg/mL (≈ 279 µM)	> 32 µg/mL	8 µg/mL (≈ 17.4 µM)	> 128 µg/mL	> 128 µg/mL	> 128 µg/mL	> 128 µg/mL	128 µg/mL (≈ 279 µM)	MIC [21]: 32 µg/mL (≈ 69.8 µM); MIC [22]: > 128 µg/mL; MIC [23]: > 128 µg/mL; MIC [24]: 64 µg/mL (≈ 140 µM); MIC [25]: 128 µg/mL (≈ 279 µM); MIC [26]: > 128 µg/mL; MIC [27]: > 128 µg/mL; MIC [28]: 128 µg/mL (≈ 279 µM); MIC [29]: > 128 µg/mL; MIC [30]: > 128 µg/mL; MIC [31]: > 128 µg/mL; MIC [32]: > 128 µg/mL; MIC [34]: > 128 µg/mL; MIC [35]: 64 µg/mL (≈ 140 µM)
